Source: ChEMBL document CHEMBL4196108, “5-Aroylindoles Act as Selective Histone Deacetylase 6 Inhibitors Ameliorating Alzheimer's Disease Phenotypes” (J Med Chem, 2018)
Activity calls are given as the source filed them. No cut-off for these calls is given here.

Experiments:
Mus musculus [1] = assay: In vivo inhibition of HDAC6 in 3xTg-AD transgenic mouse brain hippocampal CA1 region assessed as downregulation of scopolamine-mediated increase in Tau phosphorylation at Ser396 residue at 50 mg/kg, po administered daily for 3 months by immunohistochemical analysis; format: functional, organism-based
Procedure, shortened: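 Female 3xTg-AD mice, standard diet to 6 months of age, then 50 mg/kg orally once daily for three months; memantine 30 mg/kg in water as comparator. Brains removed and hippocampal CA1 sections immunostained for acetyl-α-tubulin and phospho-tau Ser396 and Ser404. Mean ± STD; one-way ANOVA.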

SH-SY5Y = assay: Inhibition of APP levels in human SH-SY5Y cells transfected with pCAX FLAG APP and pRK5-EGFP-Tau P301L plasmids at 1 uM after 24 hrs by Western blot analysis; format: functional, cell-based
Procedure, shortened: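 SH-SY5Y or Neuro-2a cells cotransfected 24 h with pCAX APP695 and pRK5-EGFP-Tau P301L, then treated 24 h at 1 µM. 20 µg lysate protein immunoblotted for APP and phospho-tau Ser396/Ser404. Mean ± STD of three independent experiments; Student's t-test.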

[2] = Drug uptake in Sprague-Dawley rat brain at 50 mg/kg, po after 1 hr by HPLC-MS/MS analysis; format: ADME, organism-based; conditions: read-out: Drug uptake
Mus musculus [3] = assay: In vivo inhibition of HDAC6 in 3xTg-AD transgenic mouse brain hippocampal CA1 region assessed as downregulation of […] expression of beta-amyloid at 50 mg/kg, po administered daily for 3 months by immunohistochemical analysis; format: functional, organism-based
Mus musculus [4] = assay: Toxicity in Balb/c mouse assessed as increase in body weight at 100 to 1000 mg/kg/day, ip administered for 6 days followed by 1 week recovery; format: organism-based; conditions: in vivo
Procedure, shortened: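 Male Balb/c mice given 100, 500 or 1000 mg/kg/day i.p. for 6 days, then 1 week recovery; six vehicle-injected mice as controls. Body weight and survival recorded daily.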

[5] = target: T1, Protein deacetylase HDAC6 (Mus musculus) (UniProt Q9Z2V5); assay: Inhibition of HDAC6 in mouse Neuro-2a cells transfected with pCAX FLAG APP and pRK5-EGFP-Tau P301L plasmids assessed as increase in HSP90 acetylation at 1 uM after 24 hrs by coimmunoprecipitation analysis; format: cell-based
T1 sequence (whole entry): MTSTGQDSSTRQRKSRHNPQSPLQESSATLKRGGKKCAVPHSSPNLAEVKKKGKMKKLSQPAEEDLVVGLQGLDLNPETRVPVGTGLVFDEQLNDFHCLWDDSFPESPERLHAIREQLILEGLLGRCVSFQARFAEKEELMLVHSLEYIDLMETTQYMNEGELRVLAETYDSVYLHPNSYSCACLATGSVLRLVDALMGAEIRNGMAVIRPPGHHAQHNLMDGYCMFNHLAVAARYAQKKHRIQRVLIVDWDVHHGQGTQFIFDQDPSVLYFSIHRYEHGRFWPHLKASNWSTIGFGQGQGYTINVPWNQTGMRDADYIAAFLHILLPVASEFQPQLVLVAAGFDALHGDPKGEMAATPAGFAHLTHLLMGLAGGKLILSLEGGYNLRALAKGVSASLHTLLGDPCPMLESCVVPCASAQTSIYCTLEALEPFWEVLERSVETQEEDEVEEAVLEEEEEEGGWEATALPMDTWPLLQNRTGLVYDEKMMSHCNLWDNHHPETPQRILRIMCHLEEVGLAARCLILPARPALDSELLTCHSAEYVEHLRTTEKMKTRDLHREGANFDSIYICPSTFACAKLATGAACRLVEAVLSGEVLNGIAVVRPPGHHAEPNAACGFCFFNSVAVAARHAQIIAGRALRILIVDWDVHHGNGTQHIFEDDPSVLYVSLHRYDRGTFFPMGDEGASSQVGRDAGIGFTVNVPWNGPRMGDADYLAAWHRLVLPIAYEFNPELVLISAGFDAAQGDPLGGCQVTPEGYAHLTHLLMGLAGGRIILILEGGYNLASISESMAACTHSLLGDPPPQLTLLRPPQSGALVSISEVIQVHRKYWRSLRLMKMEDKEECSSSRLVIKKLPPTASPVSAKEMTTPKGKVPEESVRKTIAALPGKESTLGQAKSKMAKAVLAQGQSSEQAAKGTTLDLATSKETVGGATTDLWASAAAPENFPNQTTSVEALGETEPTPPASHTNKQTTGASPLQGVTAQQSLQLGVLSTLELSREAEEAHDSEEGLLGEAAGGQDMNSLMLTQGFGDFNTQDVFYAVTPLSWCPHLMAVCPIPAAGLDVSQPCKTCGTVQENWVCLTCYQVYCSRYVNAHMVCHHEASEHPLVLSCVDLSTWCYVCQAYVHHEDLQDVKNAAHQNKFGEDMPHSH
Procedure, shortened: (§1)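 SH-SY5Y and Neuro-2a cells cotransfected 24 h with APP695/Tau P301L plasmids, treated 24 h at 1 µM (ACY-1215 reference). 30 µg lysate immunoprecipitated overnight at 4 °C with anti-HDAC6 or anti-acetyl-lysine antibodies plus protein A/G beads, run on 8% SDS-PAGE, probed for Hsp90; Hsp70 by immunoblot. Three independent experiments.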

[6] = Plasma concentration in Sprague-Dawley rat at 50 mg/kg, po after 1 hr by HPLC-MS/MS analysis; format: ADME, organism-based
[7] = target: T1, Protein deacetylase HDAC6 (Mus musculus); assay: Inhibition of HDAC6 binding to HSP90 in mouse Neuro-2a cells transfected with pCAX FLAG APP and pRK5-EGFP-Tau P301L plasmids at 1 uM after 24 hrs by coimmunoprecipitation analysis; format: cell-based; procedure, shortened: as §1

With `COc1ccc(C(=O)c2ccc3c(ccn3Cc3ccc(C(=O)NO)cc3)c2)cc1` the inhibition (Mus musculus [1]) was “Active”, the inhibition (SH-SY5Y) was “Active” and the concentration at 1 h [2] was 10.4 ng/g. The inhibition (Mus musculus [3]) was “Active”, the Activity (Mus musculus [4]) was “Non-Toxic” and the inhibition [5] was “Active”. For the same compound, the concentration at 1 h [6] was 8.5 ng/mL and the inhibition [7] was “Active”.
